{"source": "ChEMBL document CHEMBL5712885", "about": "“A chromatin activity-based chemoproteomic approach reveals a transcriptional repressome for gene-specific silencing” (Nat Commun, 2014)", "key": {"RAW264.7 [1]": {"tested_on": "RAW264.7", "experiment": "Down regulation of c-Myc protein expression in LPS tolerant mouse RAW264.7 cells at 1 ug/ml upto 90 mins in presence of LPS by immunoblot analysis", "format": "functional, cell-based", "details": "dose 1.0 µg/ml", "how_it_was_run": "(§1)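 Raw264.7 cells (shRNA G9a-knockdown line with ≥90% knockdown, or empty-vector control) primed with 100 ng ml⁻¹ LPS for 24 h, then given 1 µg ml⁻¹ cycloheximide for indicated times. c-Myc was detected by anti-c-Myc immunoblot with γ-tubulin loading control. Bands were quantified by densitometry and plotted, and half-life was read from the fitted curve.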"}, "RAW264.7 [2]": {"tested_on": "RAW264.7", "experiment": "Down regulation of c-Myc protein expression in LPS tolerant mouse RAW264.7 cells with G9a knockdown at 1 ug/ml upto 90 mins by immunoblot analysis", "format": "functional, cell-based", "details": "dose 1.0 µg/ml", "how_it_was_run": "as §1"}, "RAW264.7 [3]": {"tested_on": "RAW264.7", "experiment": "Down regulation of c-Myc protein expression in LPS tolerant mouse RAW264.7 cells with G9a overexpression at 1 ug/ml upto 90 mins in presence of LPS by immunoblot analysis", "format": "functional, cell-based", "details": "dose 1.0 µg/ml"}, "RAW264.7 [4]": {"tested_on": "RAW264.7", "experiment": "Upregulation of C-Myc protein expression in LPS tolerant mouse RAW264.7 cells with G9a knock down at 10 uM upto 4 hrs in presence of LPS by immunoblot analysis", "format": "functional, cell-based"}, "RAW264.7 [5]": {"tested_on": "RAW264.7", "experiment": "Upregulation of C-Myc protein expression in LPS tolerant mouse RAW264.7 cells in presence of G9a/LPS at 10 uM upto 4 hrs by immunoblot analysis", "format": "functional, cell-based"}, "RAW264.7 [6]": {"tested_on": "RAW264.7", "experiment": "Upregulation of C-Myc protein expression in LPS tolerant mouse RAW264.7 cells at 10 uM upto 4 hrs in presence of LPS by immunoblot analysis", "format": "functional, cell-based"}, "[7]": {"target": "T1, Histone-lysine N-methyltransferase EHMT2 (Mus musculus) (UniProt Q9Z148)", "T1 sequence (whole entry)": "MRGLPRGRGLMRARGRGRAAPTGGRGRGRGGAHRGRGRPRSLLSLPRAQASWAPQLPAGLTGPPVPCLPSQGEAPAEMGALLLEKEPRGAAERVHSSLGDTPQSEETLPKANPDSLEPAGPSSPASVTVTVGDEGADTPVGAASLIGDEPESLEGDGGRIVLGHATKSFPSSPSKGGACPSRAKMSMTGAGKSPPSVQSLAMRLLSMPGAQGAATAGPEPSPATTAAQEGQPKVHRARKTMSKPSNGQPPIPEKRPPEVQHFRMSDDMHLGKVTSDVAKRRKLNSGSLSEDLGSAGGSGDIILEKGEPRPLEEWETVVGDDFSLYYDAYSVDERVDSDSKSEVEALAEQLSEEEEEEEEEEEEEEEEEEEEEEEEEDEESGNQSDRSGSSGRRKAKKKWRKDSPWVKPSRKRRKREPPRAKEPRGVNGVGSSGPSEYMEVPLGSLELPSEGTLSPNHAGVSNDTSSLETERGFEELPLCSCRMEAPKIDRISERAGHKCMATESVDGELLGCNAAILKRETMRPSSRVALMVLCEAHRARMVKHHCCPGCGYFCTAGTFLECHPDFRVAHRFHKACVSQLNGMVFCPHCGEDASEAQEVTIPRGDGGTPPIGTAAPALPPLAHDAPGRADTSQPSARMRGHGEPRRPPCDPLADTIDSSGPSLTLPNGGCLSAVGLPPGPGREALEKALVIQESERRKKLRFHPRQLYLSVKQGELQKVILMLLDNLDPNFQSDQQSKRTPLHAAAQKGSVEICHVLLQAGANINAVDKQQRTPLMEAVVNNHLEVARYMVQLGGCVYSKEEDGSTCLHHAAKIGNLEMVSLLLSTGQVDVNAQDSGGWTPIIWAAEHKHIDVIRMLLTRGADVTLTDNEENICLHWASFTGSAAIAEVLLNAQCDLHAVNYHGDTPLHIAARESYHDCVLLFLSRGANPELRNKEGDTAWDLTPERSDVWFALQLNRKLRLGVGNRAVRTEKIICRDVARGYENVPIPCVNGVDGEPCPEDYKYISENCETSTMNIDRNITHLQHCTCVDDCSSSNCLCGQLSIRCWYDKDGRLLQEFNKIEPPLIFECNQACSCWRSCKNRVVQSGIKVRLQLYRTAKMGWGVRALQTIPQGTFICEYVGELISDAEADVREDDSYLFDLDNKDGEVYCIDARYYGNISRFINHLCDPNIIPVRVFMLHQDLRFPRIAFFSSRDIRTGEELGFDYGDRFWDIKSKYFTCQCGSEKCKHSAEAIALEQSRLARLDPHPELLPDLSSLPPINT", "details": "C57BL/6, BMDM, dose 250.0 nM, time 16.0 hrs"}, "RAW264.7 [8]": {"tested_on": "RAW264.7", "experiment": "Cytotoxicity against mouse RAW264.7 cells assessed as reduction in cell survival at 1 uM after 9 days Giemsa staining based assay", "format": "toxicity", "details": "raw264.7, 216 h, time 9 day", "how_it_was_run": "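Raw264.7 cells plated at 50, 100 and 200 viable cells in duplicate wells, primed 48 h with 100 ng ml⁻¹ LPS, then given fresh media containing 1 μM inhibitor. Grown 9 days, then fixed in methanol-acetic acid (3:1) and stained 30 min with 10% Giemsa. Colonies over 20 cells counted. Survival expressed as percent of colonies on plates without LPS or inhibitor.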"}, "[9]": {"target": "T1, Histone-lysine N-methyltransferase EHMT2 (Mus musculus)", "details": "C57BL/6, BMDM, dose 250.0 nM, time 16.0 hrs", "remark": "listed apart in the source"}, "[10]": {"target": "T1, Histone-lysine N-methyltransferase EHMT2 (Mus musculus)", "details": "C57BL/6, BMDM, dose 250.0 nM, time 16.0 hrs", "remark": "listed apart in the source"}, "[11]": {"target": "T1, Histone-lysine N-methyltransferase EHMT2 (Mus musculus)", "details": "C57BL/6, RAW264.7, dose 250.0 nM, time 16.0 hrs"}, "[12]": {"target": "T1, Histone-lysine N-methyltransferase EHMT2 (Mus musculus)", "details": "C57BL/6, RAW264.7, dose 250.0 nM, time 16.0 hrs", "remark": "listed apart in the source"}, "[13]": {"target": "T1, Histone-lysine N-methyltransferase EHMT2 (Mus musculus)", "details": "C57BL/6, BMDM, dose 250.0 nM, time 16.0 hrs", "remark": "listed apart in the source"}}, "note": "Calls of active or inactive are those of the source. No cut-off for these calls is given here. Where a SMILES comes first, the peptide text is derived from it. The star is where a group is joined. Cbz = O=C(OCc1ccccc1)*"}
{"smiles": "C[C@@H]1C[C@@H]([C@H](O)CC2CC(=O)NC(=O)C2)C(=O)[C@@H](C)C1", "values": [{"measurement": "Activity", "setting": "RAW264.7 [1]", "result": "Active"}, {"measurement": "Activity", "setting": "RAW264.7 [2]", "result": "Active"}, {"measurement": "Activity", "setting": "RAW264.7 [3]", "result": "inactive"}]}
{"smiles": "CC(C)C[C@@H](C=O)NC(=O)[C@H](CC(C)C)NC(=O)[C@H](CC(C)C)NC(=O)OCc1ccccc1", "note": "(Cbz-Leu-Leu-Leu-aldehyde)", "values": [{"measurement": "Activity", "setting": "RAW264.7 [4]", "result": "Active"}, {"measurement": "Activity", "setting": "RAW264.7 [5]", "result": "inactive"}, {"measurement": "Activity", "setting": "RAW264.7 [6]", "result": "Active"}]}
{"smiles": "COc1cc2c(NC3CCN(C(C)C)CC3)nc(C3CCCCC3)nc2cc1OCCCN1CCCC1", "values": [{"measurement": "inhibition", "setting": "[7]", "result": "Active"}, {"measurement": "Activity", "setting": "RAW264.7 [8]", "result": "Toxic"}, {"measurement": "inhibition", "setting": "[9]", "result": "Active"}, {"measurement": "inhibition", "setting": "[10]", "result": "Active"}, {"measurement": "inhibition", "setting": "[11]", "result": "Active"}, {"measurement": "inhibition", "setting": "[12]", "result": "Active"}, {"measurement": "inhibition", "setting": "[13]", "result": "Active"}]}
